pIC50: −log10 of the molar value.
What was measured:
[1] = test system: A549; experiment: Antiproliferative activity against human A549 cells assessed as cell viability at 0.1 uM measured after 48 hrs by MTT assay (reference value: 100%); format: functional; settings: read-out: Activity
[2] = target: Interleukin-1 receptor-associated kinase 4 (Homo sapiens) (UniProt Q9NWZ3); experiment: Inhibition of His-tagged full length human IRAK4 expressed in baculovirus expression system at 1 uM by Selectscreen kinase assay
Interleukin-1 receptor-associated kinase 4 (Homo sapiens), sequence (Q9NWZ3 whole entry): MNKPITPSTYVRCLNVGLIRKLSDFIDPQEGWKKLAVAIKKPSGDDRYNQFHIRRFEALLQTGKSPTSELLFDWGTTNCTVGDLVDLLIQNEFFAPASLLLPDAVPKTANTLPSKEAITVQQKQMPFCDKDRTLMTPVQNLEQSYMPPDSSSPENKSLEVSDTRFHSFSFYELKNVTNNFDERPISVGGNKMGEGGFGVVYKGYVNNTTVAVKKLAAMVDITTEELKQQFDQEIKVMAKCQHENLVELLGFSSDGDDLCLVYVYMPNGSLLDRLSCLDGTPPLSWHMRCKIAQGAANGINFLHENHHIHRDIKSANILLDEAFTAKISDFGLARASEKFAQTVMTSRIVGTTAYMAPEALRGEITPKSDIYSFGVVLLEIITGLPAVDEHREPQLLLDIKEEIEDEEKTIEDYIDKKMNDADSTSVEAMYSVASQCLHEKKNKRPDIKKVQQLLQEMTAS
How it was run: (§1)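 Single-point screen at 1 μM final against a panel of 25 kinases using a commercial profiling service; mean of three independent experiments each run in triplicate.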

[3] = test system: MDA-MB-231; experiment: Induction of apoptosis in human MDA-MB-231 cells assessed as viable cells at 0.1 uM incubated for 48 hrs by Annexin V-FITC/PI staining based flow cytometric analysis (reference value: 95.84%); format: functional; settings: read-out: Activity
[4] = test system: MDA-MB-231; experiment: Induction of cell cycle arrest in human MDA-MB-231 cells assessed as accumulation of cells at G2/M phase at 0.4 uM measured after 48 hrs by PI staining based flow cytometry method (reference value: 17.40%); format: functional
[5] = target: Serine/threonine-protein kinase pim-1 (Homo sapiens) (UniProt P11309); experiment: Inhibition of His-tagged full length recombinant human PIM1 expressed in baculovirus expression system at 1 uM by Selectscreen kinase assay; how it was run: as §1
Serine/threonine-protein kinase pim-1 (Homo sapiens), sequence (P11309 whole entry, looked up): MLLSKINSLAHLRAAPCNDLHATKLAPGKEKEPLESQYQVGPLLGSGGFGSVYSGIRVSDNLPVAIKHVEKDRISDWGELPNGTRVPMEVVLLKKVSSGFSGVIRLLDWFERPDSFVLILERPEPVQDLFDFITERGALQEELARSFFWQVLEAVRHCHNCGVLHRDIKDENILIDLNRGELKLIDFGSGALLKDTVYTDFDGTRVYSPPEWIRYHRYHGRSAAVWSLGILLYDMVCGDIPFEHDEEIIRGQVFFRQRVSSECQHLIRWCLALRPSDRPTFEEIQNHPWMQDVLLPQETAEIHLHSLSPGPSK

[6] = test system: MDA-MB-231; experiment: Induction of apoptosis in human MDA-MB-231 cells assessed as necrotic cells at 0.1 uM incubated for 48 hrs by Annexin V-FITC/PI staining based flow cytometric analysis (reference value: 1.08%); format: functional
[7] = test system: MDA-MB-231; experiment: Induction of cell cycle arrest in human MDA-MB-231 cells assessed as accumulation of cells at G0/G1 phase at 0.4 uM measured after 48 hrs by PI staining based flow cytometry method (reference value: 43.43%); format: functional
[8] = test system: A549; experiment: Antiproliferative activity against human A549 cells assessed as cell viability at 2.5 uM measured after 24 hrs by MTT assay (reference value: 100%); format: functional; settings: read-out: Activity
[9] = test system: MDA-MB-231; experiment: Antiproliferative activity against human MDA-MB-231 cells assessed as cell viability at 0.5 uM measured after 24 hrs by MTT assay (reference value: 100%); format: functional; settings: read-out: Activity
[10] = test system: MDA-MB-231; experiment: Induction of cell cycle arrest in human MDA-MB-231 cells assessed as accumulation of cells at S phase at 0.2 uM measured after 48 hrs by PI staining based flow cytometry method (reference value: 39.17%); format: functional
[11] = test system: MDA-MB-231; experiment: Antiproliferative activity against human MDA-MB-231 cells assessed as cell viability at 2.5 uM measured after 72 hrs by MTT assay (reference value: 100%); format: functional; settings: read-out: Activity
[12] = test system: MDA-MB-231; experiment: Induction of apoptosis in human MDA-MB-231 cells assessed as late apoptotic cells at 0.2 uM incubated for 48 hrs by Annexin V-FITC/PI staining based flow cytometric analysis (reference value: 1.49%); format: functional
[13] = test system: A549; experiment: Antiproliferative activity against human A549 cells assessed as cell viability at 0.1 uM measured after 72 hrs by MTT assay (reference value: 100%); format: functional; settings: read-out: Activity
[14] = test system: MDA-MB-231; experiment: Antiproliferative activity against human MDA-MB-231 cells assessed as cell viability at 0.5 uM measured after 48 hrs by MTT assay (reference value: 100%); format: functional; settings: read-out: Activity
[15] = test system: MDA-MB-231; experiment: Induction of apoptosis in human MDA-MB-231 cells assessed as necrotic cells at 0.2 uM incubated for 48 hrs by Annexin V-FITC/PI staining based flow cytometric analysis (reference value: 1.08%); format: functional
[16] = species: Homo sapiens; experiment: Inhibition of His-tagged human PKA catalytic domain expressed in Escherichia coli expression system at 1 uM by Selectscreen kinase assay; how it was run: as §1
[17] = target: Dual specificity mitogen-activated protein kinase kinase 1 (Homo sapiens) (UniProt Q02750); experiment: Inhibition of His-tagged full length human MEK1 expressed in baculovirus expression system at 1 uM by Selectscreen kinase assay; how it was run: as §1
Dual specificity mitogen-activated protein kinase kinase 1 (Homo sapiens), sequence (Q02750 whole entry): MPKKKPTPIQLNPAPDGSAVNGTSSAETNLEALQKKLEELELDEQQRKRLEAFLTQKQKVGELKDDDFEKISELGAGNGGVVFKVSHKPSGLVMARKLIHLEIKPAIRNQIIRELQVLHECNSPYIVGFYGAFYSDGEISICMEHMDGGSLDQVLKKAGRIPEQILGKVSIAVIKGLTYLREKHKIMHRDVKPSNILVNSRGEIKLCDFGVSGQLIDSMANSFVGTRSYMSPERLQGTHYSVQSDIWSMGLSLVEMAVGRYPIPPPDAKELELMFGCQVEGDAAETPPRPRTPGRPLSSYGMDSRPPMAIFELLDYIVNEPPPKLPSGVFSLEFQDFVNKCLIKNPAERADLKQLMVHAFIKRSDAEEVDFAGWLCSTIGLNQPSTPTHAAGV

[18] = test system: MDA-MB-231; experiment: Antiproliferative activity against human MDA-MB-231 cells assessed as cell viability at 0.1 uM measured after 24 hrs by MTT assay (reference value: 100%); format: functional; settings: read-out: Activity
[19] = test system: HK-2; experiment: Cytotoxicity against human HK2 cells assessed as inhibition of cell proliferation measured after 72 hrs by MTT assay; format: cell-based; settings: HK-2, 72 h
How it was run: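 Cells were seeded at 4000–5000/well and held 24 h at 37 °C in 5% CO2. Compounds were added at the indicated final concentrations and incubated 72 h. MTT was added (5 mg/mL in PBS, stated as final) for 4 h at 37 °C. Formazan was dissolved in DMSO and absorbance read at 490 nm. The 50% growth-inhibitory concentration is the mean of three independent experiments ± SE.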

[20] = test system: MDA-MB-231; experiment: Inhibition of cell migration in human MDA-MB-231 cells measured after 48 hrs by wound healing assay; format: functional, cell-based; settings: dose 0.15-0.6 µM
How it was run: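 MDA-MB-231 cells (2×10^6/well) were grown to confluence and the monolayer was scratched with a pipette tip. Cells were washed with PBS, kept in serum-free medium and treated with DMSO or compound at 0.15, 0.3 or 0.6 μM for 48 h. Wound closure was photographed by inverted microscope at 24 and 48 h.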

[21] = test system: MDA-MB-231; experiment: Induction of apoptosis in human MDA-MB-231 cells assessed as early apoptotic cells at 0.1 uM incubated for 48 hrs by Annexin V-FITC/PI staining based flow cytometric analysis (reference value: 1.58%); format: functional
[22] = target: RAC-alpha serine/threonine-protein kinase (Homo sapiens) (UniProt P31749); experiment: Inhibition of His-tagged human full length AKT1 expressed in baculovirus expression system at 1 uM by Selectscreen kinase assay; how it was run: as §1
RAC-alpha serine/threonine-protein kinase (Homo sapiens), sequence (P31749 whole entry): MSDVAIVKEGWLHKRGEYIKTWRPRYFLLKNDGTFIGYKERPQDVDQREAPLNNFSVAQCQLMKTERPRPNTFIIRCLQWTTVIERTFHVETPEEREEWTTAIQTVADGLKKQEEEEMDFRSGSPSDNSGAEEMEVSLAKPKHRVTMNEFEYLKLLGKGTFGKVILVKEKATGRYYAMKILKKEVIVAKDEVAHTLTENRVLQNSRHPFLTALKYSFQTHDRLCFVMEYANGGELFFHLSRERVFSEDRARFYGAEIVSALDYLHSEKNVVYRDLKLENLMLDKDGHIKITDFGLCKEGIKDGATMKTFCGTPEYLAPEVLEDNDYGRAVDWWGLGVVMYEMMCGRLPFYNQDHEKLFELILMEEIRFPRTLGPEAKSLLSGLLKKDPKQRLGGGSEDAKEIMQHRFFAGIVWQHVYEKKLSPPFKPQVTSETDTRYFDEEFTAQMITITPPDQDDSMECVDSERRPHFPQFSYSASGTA

[23] = test system: MDA-MB-231; experiment: Induction of cell cycle arrest in human MDA-MB-231 cells assessed as accumulation of cells at G0/G1 phase at 0.2 uM measured after 48 hrs by PI staining based flow cytometry method (reference value: 43.43%); format: functional
[24] = target: Tyrosine-protein kinase ZAP-70 (Homo sapiens) (UniProt P43403); experiment: Inhibition of His-tagged full-length recombinant human ZAP-70 expressed in baculovirus expression system at 1 uM by Selectscreen kinase assay; how it was run: as §1
Tyrosine-protein kinase ZAP-70 (Homo sapiens), sequence (P43403 whole entry): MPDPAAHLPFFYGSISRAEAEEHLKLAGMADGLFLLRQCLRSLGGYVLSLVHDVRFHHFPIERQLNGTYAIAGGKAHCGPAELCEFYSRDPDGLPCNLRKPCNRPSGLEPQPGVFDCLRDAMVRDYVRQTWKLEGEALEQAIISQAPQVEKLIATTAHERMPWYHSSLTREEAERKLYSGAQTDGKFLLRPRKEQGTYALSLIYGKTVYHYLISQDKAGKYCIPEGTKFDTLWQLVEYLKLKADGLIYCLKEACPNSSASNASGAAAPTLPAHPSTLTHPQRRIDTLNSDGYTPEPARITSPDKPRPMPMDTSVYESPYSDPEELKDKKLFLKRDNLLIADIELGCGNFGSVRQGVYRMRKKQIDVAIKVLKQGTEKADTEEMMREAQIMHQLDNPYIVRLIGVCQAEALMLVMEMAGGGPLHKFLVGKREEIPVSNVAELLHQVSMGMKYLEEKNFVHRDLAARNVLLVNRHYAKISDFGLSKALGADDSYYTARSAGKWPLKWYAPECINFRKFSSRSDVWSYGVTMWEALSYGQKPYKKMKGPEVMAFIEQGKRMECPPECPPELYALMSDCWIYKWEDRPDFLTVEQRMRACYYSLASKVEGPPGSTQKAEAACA

[25] = test system: MDA-MB-231; experiment: Induction of apoptosis in human MDA-MB-231 cells assessed as necrotic cells at 0.4 uM incubated for 48 hrs by Annexin V-FITC/PI staining based flow cytometric analysis (reference value: 1.08%); format: functional
[26] = target: Mitogen-activated protein kinase 1 (Homo sapiens) (UniProt P28482); experiment: Inhibition of GST-tagged full length human ERK2 expressed in Escherichia coli at 1 uM by Selectscreen kinase assay; how it was run: as §1
Mitogen-activated protein kinase 1 (Homo sapiens), sequence (P28482 whole entry, the tested form may be a part): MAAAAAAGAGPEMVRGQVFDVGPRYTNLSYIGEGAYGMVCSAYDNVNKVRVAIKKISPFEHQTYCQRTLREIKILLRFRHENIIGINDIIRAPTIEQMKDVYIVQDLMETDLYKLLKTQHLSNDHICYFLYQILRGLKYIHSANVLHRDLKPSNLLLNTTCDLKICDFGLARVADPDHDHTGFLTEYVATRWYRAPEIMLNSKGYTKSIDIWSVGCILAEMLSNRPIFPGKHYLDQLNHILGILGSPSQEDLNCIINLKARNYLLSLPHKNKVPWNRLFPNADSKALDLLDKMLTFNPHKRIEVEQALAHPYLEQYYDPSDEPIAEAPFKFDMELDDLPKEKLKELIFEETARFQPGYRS

[27] = test system: Hepatocyte growth factor receptor (Homo sapiens), P08581 [Y1235D]; experiment: Inhibition of GST-tagged partial length human MET (956-1390 residues) Y1235D mutant expressed in insect expression system at 1 uM by Selectscreen kinase assay; how it was run: as §1
Hepatocyte growth factor receptor (Homo sapiens), P08581 [Y1235D], sequence (P08581 whole entry Y1235D, the tested form may be a part): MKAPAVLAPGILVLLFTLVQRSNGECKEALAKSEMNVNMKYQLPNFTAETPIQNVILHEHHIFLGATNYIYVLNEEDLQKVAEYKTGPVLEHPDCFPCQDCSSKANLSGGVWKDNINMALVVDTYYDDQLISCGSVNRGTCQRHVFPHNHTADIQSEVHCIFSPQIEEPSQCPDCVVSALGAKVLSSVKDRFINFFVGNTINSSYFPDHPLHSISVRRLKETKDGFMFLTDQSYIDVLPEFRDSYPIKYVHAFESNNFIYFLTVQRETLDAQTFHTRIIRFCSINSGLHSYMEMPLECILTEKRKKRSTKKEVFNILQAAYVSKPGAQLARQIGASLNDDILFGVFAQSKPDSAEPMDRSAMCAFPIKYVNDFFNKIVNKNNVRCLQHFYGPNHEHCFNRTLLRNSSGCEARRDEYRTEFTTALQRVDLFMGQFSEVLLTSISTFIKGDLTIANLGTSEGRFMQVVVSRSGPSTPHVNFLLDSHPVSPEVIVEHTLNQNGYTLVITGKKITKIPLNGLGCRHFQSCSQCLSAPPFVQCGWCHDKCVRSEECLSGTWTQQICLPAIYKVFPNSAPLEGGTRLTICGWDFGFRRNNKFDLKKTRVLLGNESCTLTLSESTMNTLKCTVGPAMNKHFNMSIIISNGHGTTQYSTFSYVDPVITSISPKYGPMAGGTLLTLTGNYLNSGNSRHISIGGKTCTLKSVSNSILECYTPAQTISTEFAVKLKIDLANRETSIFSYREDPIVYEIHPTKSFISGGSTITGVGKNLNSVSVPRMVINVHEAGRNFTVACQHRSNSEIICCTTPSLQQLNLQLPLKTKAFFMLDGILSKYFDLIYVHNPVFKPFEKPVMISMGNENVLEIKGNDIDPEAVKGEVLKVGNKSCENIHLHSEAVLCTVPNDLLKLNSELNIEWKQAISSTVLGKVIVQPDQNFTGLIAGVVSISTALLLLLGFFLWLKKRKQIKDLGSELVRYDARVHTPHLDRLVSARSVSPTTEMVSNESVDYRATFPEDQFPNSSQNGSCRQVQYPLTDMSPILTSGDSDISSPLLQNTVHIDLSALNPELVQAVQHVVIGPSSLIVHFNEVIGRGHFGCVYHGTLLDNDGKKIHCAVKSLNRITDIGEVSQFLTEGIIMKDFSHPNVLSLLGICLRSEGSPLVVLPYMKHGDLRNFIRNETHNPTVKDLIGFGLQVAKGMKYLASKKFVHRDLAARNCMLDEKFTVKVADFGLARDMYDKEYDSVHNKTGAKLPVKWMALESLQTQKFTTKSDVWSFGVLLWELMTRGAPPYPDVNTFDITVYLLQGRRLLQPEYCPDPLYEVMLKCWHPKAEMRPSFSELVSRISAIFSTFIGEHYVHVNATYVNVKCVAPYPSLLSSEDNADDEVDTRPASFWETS

SMILES: COc1ccccc1-c1csc2cnc(Nc3ccc(C(=O)NC4CCNCC4)c(F)c3)nc12
- viability at 0.1 µM [1]: 78.7%
- inhibition [2]: 72%
- viability at 0.1 µM [3]: 85.5%
- Activity [4]: 3.55%
- inhibition [5]: 3%
- Activity [6]: 2.97%
- Activity [7]: 56.27%
- viability at 2.5 µM [8]: 51.5%
- viability at 0.5 µM [9]: 73.7%
- Activity [10]: 39.11%
- viability at 2.5 µM [11]: 9.1%
- Activity [12]: 13.55%
- viability at 0.1 µM [13]: 66.9%
- viability at 0.5 µM [14]: 40.7%
- Activity [15]: 1.72%
- inhibition [16]: 63%
- inhibition [17]: 27%
- viability at 0.1 µM [18]: 97.6%
- pIC50 [19]: 5.48
- inhibition [20]: Dose-dependent effect
- Activity [21]: 7.21%
- inhibition [22]: 15%
- Activity [23]: 51.4%
- inhibition [24]: 6%
- Activity [25]: 4.4%
- inhibition [26]: 1%
- inhibition [27]: 72%

Reference: ChEMBL document CHEMBL4765248, “Design, synthesis, biological evaluation and molecular docking study of novel thieno[3,2-d]pyrimidine derivatives as potent FAK inhibitors” (Eur J Med Chem, 2020)
